From ChEMBL document CHEMBL1137082, “Potent and selective conformationally restricted neuronal nitric oxide synthase inhibitors” (J Med Chem, 2004)
Where “and” joins values, the source holds several entries; their conditions need not be identical. Equal values may be shown once.

Key:
Nitric oxide synthase 3 = molecular target: T1, Nitric oxide synthase 3 (Bos taurus, UniProt P29473); assay: Inhibitory activity against endothelial nitric oxide synthase (eNOS)
T1 sequence (P29473 whole entry): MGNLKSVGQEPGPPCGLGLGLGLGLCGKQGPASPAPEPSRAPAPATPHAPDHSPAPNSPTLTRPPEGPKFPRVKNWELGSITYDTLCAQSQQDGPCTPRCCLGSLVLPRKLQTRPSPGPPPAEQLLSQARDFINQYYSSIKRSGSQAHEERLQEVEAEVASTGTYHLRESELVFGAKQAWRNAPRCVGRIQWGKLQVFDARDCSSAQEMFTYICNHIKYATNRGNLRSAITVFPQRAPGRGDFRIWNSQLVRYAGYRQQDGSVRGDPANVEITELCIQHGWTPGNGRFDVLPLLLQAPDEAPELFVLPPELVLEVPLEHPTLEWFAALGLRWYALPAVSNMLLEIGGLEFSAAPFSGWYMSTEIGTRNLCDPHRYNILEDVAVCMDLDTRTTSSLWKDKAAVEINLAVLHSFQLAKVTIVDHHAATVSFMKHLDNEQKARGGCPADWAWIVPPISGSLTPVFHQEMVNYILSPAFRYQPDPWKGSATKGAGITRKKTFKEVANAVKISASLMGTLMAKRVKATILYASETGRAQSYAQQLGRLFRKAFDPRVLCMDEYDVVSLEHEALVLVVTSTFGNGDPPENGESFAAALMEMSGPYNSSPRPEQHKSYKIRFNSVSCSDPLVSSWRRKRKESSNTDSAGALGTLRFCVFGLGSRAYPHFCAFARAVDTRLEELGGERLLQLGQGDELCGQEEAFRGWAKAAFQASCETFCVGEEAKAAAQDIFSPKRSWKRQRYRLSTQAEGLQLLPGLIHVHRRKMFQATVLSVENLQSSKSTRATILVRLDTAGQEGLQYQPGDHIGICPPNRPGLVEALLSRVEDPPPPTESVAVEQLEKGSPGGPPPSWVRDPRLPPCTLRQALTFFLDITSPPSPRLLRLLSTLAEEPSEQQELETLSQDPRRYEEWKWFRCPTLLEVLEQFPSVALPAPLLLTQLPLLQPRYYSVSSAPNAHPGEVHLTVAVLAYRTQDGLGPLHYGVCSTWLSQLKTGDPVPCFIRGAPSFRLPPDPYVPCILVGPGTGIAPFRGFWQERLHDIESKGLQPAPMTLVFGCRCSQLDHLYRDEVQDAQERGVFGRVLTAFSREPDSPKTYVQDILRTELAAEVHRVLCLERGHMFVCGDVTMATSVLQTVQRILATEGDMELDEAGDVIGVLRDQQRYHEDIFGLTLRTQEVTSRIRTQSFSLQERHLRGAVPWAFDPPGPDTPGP

Nitric oxide synthase 1 [1] = molecular target: T2, Nitric oxide synthase 1 (Rattus norvegicus, UniProt P29476); assay: Inhibitory activity against neuronal nitric oxide synthase (nNOS); Range is 50-100 uM
Nitric oxide synthase 1 [2] = molecular target: T2, Nitric oxide synthase 1; assay: Inhibitory activity against neuronal nitric oxide synthase (nNOS)
[3] = molecular target: T3, Nitric oxide synthase, inducible (Mus musculus) (UniProt P29477); assay: Inhibitory activity against inducible nitric oxide synthase (iNOS) at 100 uM; parameters: scale not given: the % may be the effect or the level left
T3 sequence (whole entry): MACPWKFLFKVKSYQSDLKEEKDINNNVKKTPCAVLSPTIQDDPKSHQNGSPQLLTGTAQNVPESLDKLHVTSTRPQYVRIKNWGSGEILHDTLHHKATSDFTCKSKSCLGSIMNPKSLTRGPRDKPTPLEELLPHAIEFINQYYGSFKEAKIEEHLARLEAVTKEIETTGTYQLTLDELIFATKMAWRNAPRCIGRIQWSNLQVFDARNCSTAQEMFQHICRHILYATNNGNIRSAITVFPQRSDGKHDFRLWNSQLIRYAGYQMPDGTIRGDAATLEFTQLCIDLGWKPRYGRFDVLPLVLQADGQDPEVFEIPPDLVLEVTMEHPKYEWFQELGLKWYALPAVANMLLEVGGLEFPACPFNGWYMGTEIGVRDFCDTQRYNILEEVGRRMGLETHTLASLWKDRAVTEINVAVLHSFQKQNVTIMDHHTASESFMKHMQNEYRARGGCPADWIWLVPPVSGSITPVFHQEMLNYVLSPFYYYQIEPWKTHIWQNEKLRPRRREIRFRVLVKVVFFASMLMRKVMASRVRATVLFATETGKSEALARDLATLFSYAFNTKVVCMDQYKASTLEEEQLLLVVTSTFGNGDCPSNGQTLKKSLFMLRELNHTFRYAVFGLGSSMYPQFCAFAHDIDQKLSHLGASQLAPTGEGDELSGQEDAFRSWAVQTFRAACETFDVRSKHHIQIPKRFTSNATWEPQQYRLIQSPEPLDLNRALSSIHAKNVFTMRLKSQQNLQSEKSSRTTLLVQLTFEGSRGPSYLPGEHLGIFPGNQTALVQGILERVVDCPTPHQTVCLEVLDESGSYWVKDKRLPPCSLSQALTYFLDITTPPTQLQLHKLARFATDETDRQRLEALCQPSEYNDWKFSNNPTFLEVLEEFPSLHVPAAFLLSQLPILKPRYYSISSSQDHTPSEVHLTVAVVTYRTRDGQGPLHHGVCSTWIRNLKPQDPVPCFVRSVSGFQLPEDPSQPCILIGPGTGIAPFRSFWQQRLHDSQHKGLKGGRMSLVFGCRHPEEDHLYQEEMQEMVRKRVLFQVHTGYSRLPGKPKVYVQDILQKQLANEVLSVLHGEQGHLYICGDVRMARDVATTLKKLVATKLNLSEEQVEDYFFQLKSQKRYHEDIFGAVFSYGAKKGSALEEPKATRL
How it was run: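 Single-point screen against murine macrophage iNOS: enzyme residual activity measured at 100 μM inhibitor. NO formation monitored by hemoglobin capture assay with a UV/vis spectrophotometer.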

T2 sequence (P29476 whole entry): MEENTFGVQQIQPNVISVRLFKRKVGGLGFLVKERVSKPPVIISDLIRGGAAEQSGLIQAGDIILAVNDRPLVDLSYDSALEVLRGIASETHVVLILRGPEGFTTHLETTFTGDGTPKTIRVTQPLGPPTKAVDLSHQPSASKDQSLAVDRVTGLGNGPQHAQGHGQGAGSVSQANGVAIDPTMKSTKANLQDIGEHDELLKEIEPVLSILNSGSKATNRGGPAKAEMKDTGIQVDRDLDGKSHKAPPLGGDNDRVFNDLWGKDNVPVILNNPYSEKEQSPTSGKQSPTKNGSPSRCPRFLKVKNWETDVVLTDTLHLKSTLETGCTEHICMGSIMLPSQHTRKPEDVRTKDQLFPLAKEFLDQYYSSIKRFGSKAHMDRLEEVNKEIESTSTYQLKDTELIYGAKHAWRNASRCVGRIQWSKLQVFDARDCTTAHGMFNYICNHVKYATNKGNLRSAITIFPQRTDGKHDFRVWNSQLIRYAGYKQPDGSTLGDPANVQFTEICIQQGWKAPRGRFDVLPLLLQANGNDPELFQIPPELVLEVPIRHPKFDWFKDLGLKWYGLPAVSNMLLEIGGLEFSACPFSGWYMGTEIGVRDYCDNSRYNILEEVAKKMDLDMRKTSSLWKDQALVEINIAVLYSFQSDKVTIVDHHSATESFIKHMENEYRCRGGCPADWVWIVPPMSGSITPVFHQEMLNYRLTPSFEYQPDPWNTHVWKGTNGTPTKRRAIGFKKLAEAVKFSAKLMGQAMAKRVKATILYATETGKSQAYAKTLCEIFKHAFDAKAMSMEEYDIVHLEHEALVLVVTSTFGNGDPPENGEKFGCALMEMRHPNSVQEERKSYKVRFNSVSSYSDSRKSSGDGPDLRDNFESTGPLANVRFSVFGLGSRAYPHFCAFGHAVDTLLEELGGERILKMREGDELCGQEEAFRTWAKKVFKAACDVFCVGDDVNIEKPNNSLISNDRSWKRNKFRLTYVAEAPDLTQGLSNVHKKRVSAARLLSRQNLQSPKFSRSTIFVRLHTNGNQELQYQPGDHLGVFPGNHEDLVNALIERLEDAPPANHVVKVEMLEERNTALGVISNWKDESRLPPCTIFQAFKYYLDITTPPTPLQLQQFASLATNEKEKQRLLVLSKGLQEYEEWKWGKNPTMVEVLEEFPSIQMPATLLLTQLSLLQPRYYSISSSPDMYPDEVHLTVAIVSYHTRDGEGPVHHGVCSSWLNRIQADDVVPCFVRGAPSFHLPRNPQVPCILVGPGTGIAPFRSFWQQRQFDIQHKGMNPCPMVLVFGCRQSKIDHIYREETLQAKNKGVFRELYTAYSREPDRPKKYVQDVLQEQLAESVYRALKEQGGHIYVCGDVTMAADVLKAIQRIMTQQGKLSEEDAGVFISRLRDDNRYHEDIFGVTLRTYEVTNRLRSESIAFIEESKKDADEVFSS

| Compound | IC50 (Nitric oxide synthase 3) | further results |
| --- | --- | --- |
| [N-]=[N+]=N[C@H]1CN[C@@H](C(=O)C[C@@H](CCC/N=C(\N)N[N+](=O)[O-])C(N)=O)C1 | > 100 µM |  |
| [N-]=[N+]=N[C@@H]1CN[C@@H](C(=O)C[C@@H](CCC/N=C(\N)N[N+](=O)[O-])C(N)=O)C1 | > 100 µM | IC50 (Nitric oxide synthase 1 [1]): < 100 µM |
| NC(=O)[C@@H]1C[C@@H](NC(=O)C(F)(F)F)CN1C(=O)[C@H](N)CCC/N=C(\N)N[N+](=O)[O-] | > 100 µM |  |
| NC(=O)[C@@H]1C[C@H](N)CN1C(=O)[C@H](N)CCC/N=C(\N)N[N+](=O)[O-] | > 100 µM |  |
| NC(=O)C1CC(N)CN1C(=O)C(N)CCC/N=C(\N)N[N+](=O)[O-] (stereo unspecified) | > 100 µM |  |
| NC(=O)[C@@H]1C[C@@H](NC(=O)C(F)(F)F)CN1C(=O)[C@@H](N)CCC/N=C(\N)N[N+](=O)[O-] | > 100 µM | IC50 (Nitric oxide synthase 1 [2]): ~100 µM |
| NC(=O)[C@@H]1C[C@H](NC(=O)C(F)(F)F)CN1C(=O)[C@H](N)CCC/N=C(\N)N[N+](=O)[O-] | > 100 µM |  |
| NC(=O)[C@@H]1C[C@@H](N)CN1C(=O)[C@H](N)CCC/N=C(\N)N[N+](=O)[O-] | > 100 µM |  |
| NC(=O)[C@@H]1C[C@@H](N)CN1C(=O)[C@@H](N)CCC/N=C(\N)N[N+](=O)[O-] | > 100 µM | IC50 (Nitric oxide synthase 1 [2]): ~100 µM |
| NC(=O)[C@@H]1C[C@H](N)CN1C(=O)[C@@H](N)CCC/N=C(\N)N[N+](=O)[O-] | > 100 µM |  |
| NC(=O)[C@@H]1C[C@H](NC(=O)C(F)(F)F)CN1C(=O)[C@@H](N)CCC/N=C(\N)N[N+](=O)[O-] | > 100 µM |  |
| CC(=N)Nc1cccc(CN)c1 | 0.48 µM and 1.1 µM | IC50 (Nitric oxide synthase 1 [2]): 0.011 µM |
| NC(=O)[C@@H]1C[C@@H](NC(=O)[C@H](N)CCC/N=C(\N)N[N+](=O)[O-])CN1 |  | Activity [3]: 97% |
| NC(=O)[C@@H]1C[C@H](NC(=O)[C@@H](N)CCC/N=C(\N)N[N+](=O)[O-])CN1 |  | Activity [3]: 95% |
| NC(=O)[C@@H]1C[C@H](NC(=O)[C@H](N)CCC/N=C(\N)N[N+](=O)[O-])CN1 |  | Activity [3]: 96% |
| [N-]=[N+]=N[C@H]1CNC(C(=O)N[C@H](CCCNC(=N)N[N+](=O)[O-])C(N)=O)C1 (single isomer, unassigned) | > 100 µM | IC50 (Nitric oxide synthase 1 [1]): < 100 µM |
| [N-]=[N+]=N[C@@H]1CNC(C(=O)N[C@H](CCCNC(=N)N[N+](=O)[O-])C(N)=O)C1 (single isomer, unassigned) | > 100 µM |  |
| N=C(NCCC[C@@H](NC(=O)C1C[C@H](N)CN1)C(N)=O)N[N+](=O)[O-] (single isomer, unassigned) | > 100 µM |  |
| N=C(NCCC[C@@H](NC(=O)C1C[C@@H](N)CN1)C(N)=O)N[N+](=O)[O-] (single isomer, unassigned) | > 100 µM |  |
| N=C(NCCC[C@H](NC(=O)C1C[C@@H](N)CN1)C(N)=O)N[N+](=O)[O-] (single isomer, unassigned) | > 100 µM |  |

| Compound | IC50 (Nitric oxide synthase 3) | further results |
| --- | --- | --- |
| N=C(NCCC[C@H](NC(=O)C1C[C@H](N)CN1)C(N)=O)N[N+](=O)[O-] (single isomer, unassigned) | > 100 µM |  |
| [N-]=[N+]=N[C@@H]1CNC(C(=O)N[C@@H](CCC/N=C(\N)N[N+](=O)[O-])C(N)=O)C1 (single isomer, unassigned) | > 100 µM |  |
| [N-]=[N+]=N[C@H]1CNC(C(=O)N[C@@H](CCC/N=C(\N)N[N+](=O)[O-])C(N)=O)C1 (single isomer, unassigned) | > 100 µM | IC50 (Nitric oxide synthase 1 [1]): < 100 µM |
| N=C(NCCC[C@@H](N)C(=O)NC1CNC(C(N)=O)C1)N[N+](=O)[O-] (single isomer, unassigned) |  | Activity [3]: 96% |
| N=C(NCCC[C@@H](N)C(=O)N[C@H]1CNC(C(N)=O)C1)N[N+](=O)[O-] (single isomer, unassigned) |  | Activity [3]: 97% |
| N=C(NCCC[C@H](N)C(=O)N[C@H]1CNC(C(N)=O)C1)N[N+](=O)[O-] (single isomer, unassigned) |  | Activity [3]: 94% |
| N=C(NCCC[C@H](N)C(=O)N1CC(NC(=O)C(F)(F)F)C[C@@H]1C(N)=O)N[N+](=O)[O-] (single isomer, unassigned; cis) | > 100 µM |  |
| [N-]=[N+]=NC1CN[C@@H](C(=O)N[C@H](CCCNC(=N)N[N+](=O)[O-])C(N)=O)C1 (single isomer, unassigned; cis) | > 100 µM |  |
| N=C(NCCC[C@@H](N)C(=O)N1CC(NC(=O)C(F)(F)F)C[C@@H]1C(N)=O)N[N+](=O)[O-] (single isomer, unassigned; cis) | > 100 µM |  |
| N=C(NCCC[C@H](N)C(=O)N1CC(N)C[C@@H]1C(N)=O)N[N+](=O)[O-] (single isomer, unassigned; cis) | > 100 µM |  |
| N=C(NCCC[C@@H](N)C(=O)N1CC(N)C[C@@H]1C(N)=O)N[N+](=O)[O-] (single isomer, unassigned; cis) | > 100 µM | IC50 (Nitric oxide synthase 1 [2]): ~100 µM |
| N=C(NCCC[C@@H](NC(=O)[C@H]1CC(N)CN1)C(N)=O)N[N+](=O)[O-] (single isomer, unassigned; cis) | > 100 µM | IC50 (Nitric oxide synthase 1 [1]): < 100 µM |
| N=C(NCCC[C@H](NC(=O)[C@H]1CC(N)CN1)C(N)=O)N[N+](=O)[O-] (single isomer, unassigned; cis) | > 100 µM | IC50 (Nitric oxide synthase 1 [1]): < 100 µM |
| NC(=O)[C@H]1CC(N)CN1C(=O)[C@@H](N)CCC/N=C(\N)N[N+](=O)[O-] (single isomer, unassigned; trans) | > 100 µM |  |
| NC(=O)[C@H]1CC(NC(=O)C(F)(F)F)CN1C(=O)[C@H](N)CCC/N=C(/N)N[N+](=O)[O-] (single isomer, unassigned; trans) | > 100 µM |  |
| N=C(NCCC[C@H](N)C(=O)N1CC(NC(=O)C(F)(F)F)C[C@@H]1C(N)=O)N[N+](=O)[O-] (single isomer, unassigned; trans) | > 100 µM |  |
| [N-]=[N+]=NC1CN[C@@H](C(=O)N[C@H](CCCNC(=N)N[N+](=O)[O-])C(N)=O)C1 (single isomer, unassigned; trans) | > 100 µM |  |
| N=C(NCCC[C@@H](NC(=O)[C@H]1CC(N)CN1)C(N)=O)N[N+](=O)[O-] (single isomer, unassigned; trans) | > 100 µM | IC50 (Nitric oxide synthase 1 [1]): < 100 µM |
| N=C(NCCC[C@H](NC(=O)[C@H]1CC(N)CN1)C(N)=O)N[N+](=O)[O-] (single isomer, unassigned; trans) | > 100 µM | IC50 (Nitric oxide synthase 1 [1]): < 100 µM |
| N=C(NCCC[C@@H](N)C(=O)N1CC(N)C[C@@H]1C(N)=O)N[N+](=O)[O-] (single isomer, unassigned; trans) | > 100 µM |  |
